# CXCR6 block: CXCR6 (human) receptor inhibition. AID 602244. inhibition, % at 20 µM. O00574. CHO-K1 PathHunter CXCR6 beta-arrestin, luminescence. 360,000 tested, 0.36% active; in the data active = inhibition above about 34%, passing the limit was not always enough;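 note: antagonist mode with CXCL16 agonist at 10 nM final; 0% = 10 nM CXCL16 with DMSO and 100% = unstimulated wells without agonist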
# Target sequence (O00574 whole entry, looked up): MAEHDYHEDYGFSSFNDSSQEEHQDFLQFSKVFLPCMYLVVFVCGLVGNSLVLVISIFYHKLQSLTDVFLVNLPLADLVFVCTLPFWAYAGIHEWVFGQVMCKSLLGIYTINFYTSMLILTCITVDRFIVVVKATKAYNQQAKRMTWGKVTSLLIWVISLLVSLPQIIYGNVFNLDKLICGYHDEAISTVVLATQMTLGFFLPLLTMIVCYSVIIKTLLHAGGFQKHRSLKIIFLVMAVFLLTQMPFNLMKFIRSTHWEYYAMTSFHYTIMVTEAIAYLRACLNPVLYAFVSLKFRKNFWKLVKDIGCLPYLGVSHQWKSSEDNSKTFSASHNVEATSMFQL
# APJ antag: APJ receptor antagonism | P35414 | CHO-K1 APJ beta-arrestin complementation, luminescence | inhibition, % at 20 µM | 330,000 tested, 0.32% active;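 active = inhibition above about 40% at 20 µM, limit read from the data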;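 note: cells challenged with 10 nM apelin-13 agonist together with compound; plate controls were apelin-13 plus DMSO wells for no effect and DMSO wells lacking apelin-13 for full effect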
# CCR6 antag: CCR6 (human) receptor antagonism. P51684. CHO-K1 CCR6 PathHunter beta-arrestin, luminescence, CCL20-stimulated. inhibition, % at 20 µM. 340,000 tested, 0.49% active. AID 493098;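 active = compounds whose inhibition of the agonist-driven luminescence signal at 20 µM reaches about 50%, limit read from the data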;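 note: cells stimulated with CCL20 at 14 nM final; plate controls were DMSO with CCL20 for no effect and DMSO without agonist for full effect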
# Beta2AR agonist: agonists of human beta-2 adrenergic receptor inducing internalization; P07550; Am2.2-beta2AR cells, FAP receptor internalization, flow cytometry; response, % (test concentration not listed); 340,000 tested, 0.43% active;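 active = response above a set limit, near 3 SD of response in nonfluorescent compounds, cut at about 42% in these data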
# APJ agonist: agonists of human APJ apelin receptor | AID 2520 | activation, % at 20 µM | 330,000 tested, 0.11% active | CHO-K1 APJ PathHunter beta-arrestin, luminescence; 0% DMSO wells, 100% apelin;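 active = activation more than six SD over the plate average, tested at 20 µM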;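 note: 0% = DMSO alone and 100% = apelin-13 at 10 nM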
#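 Material: CHO-K1 APJ beta-arrestin complementation cell line; Input: cell density 1000 per well; Incubation: compound stimulation 90 min at 25 °C, detection 60 min; Signal: luminescence from split beta-galactosidase complementation, Galacton Star/Emerald II substrate; Controls: DMSO-only wells as negative, 10 nM Apelin-13 as positive control.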
# PfGluPho inh: PfG6PD (Plasmodium falciparum) enzyme inhibition. 350,000 tested, 0.78% active. PfGluPho enzyme, NADPH resazurin-diaphorase fluorescence. AID 504690. inhibition, % at 20 µM;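 active = inhibition reaching at least a set limit at 20 µM in the primary screen, cut at about 59% in these data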;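 note: 0% = DMSO wells with substrate and 100% = DMSO wells lacking glucose-6-phosphate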
# B2AR ag CP1: human beta-2 adrenergic receptor agonism, cherry pick; Am2.2-beta2AR cells, FAP surface receptor, flow cytometry; active compounds read low; shares compounds with Beta2AR agonist; percent response (surface receptor), % at 10 µM; 1,100 tested, 25% active; AID 540358;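 active = surface receptor percent response at or below 58%, roughly 3 SD from nonfluorescent compounds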
# B2AR FAP counter: fluorescence artifact in beta-2AR agonist FAP counterscreen. shares compounds with Beta2AR agonist. Am2.2 cells, FAP fluorogen flow cytometry; active compounds read low. calls only at 10 µM. 1,100 tested, under 10 active. AID 588765;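 active = percent response below a set limit in fluorescence channel 1 and below 50% in channel 8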
# Active calls of the source: *; i = inactive; . = not tested or not shown. Compounds with a hit are over-represented: about 1.7% of the library has one in this group of screens.
SMILES,CXCR6 block,APJ antag,CCR6 antag,Beta2AR agonist,APJ agonist,PfGluPho inh,B2AR ag CP1,B2AR FAP counter
CN(Cc1ccc(Cl)c(Cl)c1)C(=O)C1CC(=O)N(c2ccc3c(c2)OCCO3)C1 (stereo unspecified),-7.8,.,.,.,.,-17.4,.,.
Cc1cccc(Nc2nnc(-c3ccc(C(=O)N4C[C@H]5C[C@H](C4)c4cccc(=O)n4C5)cc3)c3ccccc23)c1,5.3,-1.6,13.2,84.7*,0.3,-10.5,15.8*,i
Cc1cc(S(=O)(=O)N2CCOCC2)ccc1OCC(=O)Nc1ccccc1F,1.7,3.9,0.2,11.6,-2.0,-8.6,95.3,i
COc1ccccc1-c1cc(C(F)(F)F)nc(S(=O)(=O)CCCC(=O)O)n1,-5.8,8.2,-13.5,-2.9,1.7,-11.7,.,.
S=C(N/N=C/c1ccc(Br)cc1)N1CCCCC1,-6.5,10.9,17.2,4.8,-7.3,17.6,.,.
O=C(OCc1nnc(-c2ccccc2)o1)c1ccc(CO)cc1,1.2,-7.4,5.4,-12.3,-2.9,-16.6,97.8,i
COc1ccc(CCN2CC(C(=O)N3CCSCC3)CCC2=O)cc1 (stereo unspecified),3.0,-2.5,19.9,2.2,-4.1,-3.1,.,.
COc1cc(NC(=O)c2ccc(N)nc2)cc(C(=O)Nc2cccc(C(F)(F)F)c2)c1,-7.9,-0.2,11.5,42.9*,-1.3,31.6,66.8,i
O=C(NCC(O)c1ccccc1)c1ccccc1 (stereo unspecified),-2.6,-34.8,7.8,4.8,5.7,1.0,.,.
Cc1ccc(C(C[N+](=O)[O-])n2nc(C)cc2C)cc1 (stereo unspecified),6.8,-19.0,29.5,18.4,4.7,23.1,.,.
O=C(COC(=O)CC1CC2CCC1C2)NCc1ccccc1 (stereo unspecified),-4.0,5.3,6.1,-6.3,-2.8,2.5,.,.
COc1ccc(C(CNc2ccc(C(F)(F)F)cn2)N(C)C)cc1OC (stereo unspecified),6.8,0.3,24.7,-0.4,0.2,-5.5,.,.
Clc1ccc(C[n+]2csc3ccccc32)cc1,-13.1,.,9.7,6.7,.,57.5,.,.
CC(C)NC(=O)Nc1ccc2c(c1)C(=O)N([C@H](C)CO)C[C@H](C)[C@@H](CN(C)Cc1ccc(C(F)(F)F)cc1)OCCCC[C@H](C)O2,3.4,.,.,.,.,24.6,.,.
C=CCNC(=O)COC(=O)C1CCN(S(=O)(=O)c2ccc3c(c2)OCCO3)CC1,-4.0,24.3,-2.9,8.7,1.4,-10.9,.,.
Cc1ccc(Cn2c(=N)n(CC(=O)c3ccccc3)c3ccccc32)cc1,-5.6,9.1,9.0,58.2*,7.3,28.2,86.3,i
O[C@@H](CNC[C@H](O)c1ccccc1)c1ccccc1,-5.3,2.8,2.2,-10.2,-2.4,14.7,111.5,i
CC(C)CN(CC(C)C)S(=O)(=O)c1cc([N+](=O)[O-])ccc1N1CCCCCC1,10.5,29.7,18.9,51.6*,-10.5,22.9,63.5,i
Cc1cccc(NC(=O)CSc2nnc(-c3ccco3)c(-c3ccco3)n2)c1,6.0,-27.2,-0.9,-11.0,-1.9,27.2,.,.
CC1=CC(=O)c2ccccc2C1=O,5.0,-14.0,15.8,23.4,8.8,20.6,.,.
C/C(Cn1cnc([N+](=O)[O-])n1)=N\NC(=O)c1ccc(Br)cc1,-4.6,-21.6,7.1,13.2,4.0,-4.8,.,.
CC(=O)Nc1ccc(S(=O)(=O)N(Cc2cccnc2)Cc2cc3ccccc3[nH]c2=O)cc1,9.4,-26.4,5.5,73.9*,7.1,0.4,28.7*,i
Cc1ccccc1NC(=O)CC(C)S(=O)(=O)c1ccc2c(c1)NC(=O)CO2 (stereo unspecified),-3.2,12.2,5.2,2.6,-4.5,-2.2,.,.
C[C@H](CO)N1C[C@H](C)[C@H](CN(C)S(=O)(=O)c2cccc(F)c2)Oc2ncc(-c3cccc(C(=O)N(C)C)c3)cc2C1=O,4.7,.,.,.,.,-15.8,.,.
CCCC(=O)N(C1CC(C)C(C#N)(C#N)C1(C#N)C#N)N(C)C (stereo unspecified),80.8*,32.4,93.9*,42.5*,-5.0,12.7,33.6*,i
